According to the EternaBench riboswitch data:

Test system: MS2 coat protein
Test: apparent Kd, MS2 coat protein; higher = weaker binding; RNA-MaP array; FMN 200 µM where present
Method in brief: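 Stalled E. coli RNA polymerase transcribed each design on Illumina sequencing-chip clusters. The clusters were titrated with SNAP-549-labelled MS2 coat protein, starting at 0.7 or 1.5 nM and doubling up to 3 µM, first without ligand and then with constant ligand, in 100 mM Tris-HCl pH 7.5, 80 mM KCl, 4 mM MgCl2, BSA, DTT, yeast tRNA and Tween-20. Green signal was normalised to red-channel RNA signal and to the control-cluster median Fmax. The apparent Kd is the median of filtered binding-curve fits made for each cluster.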

[1] = designed as: ON switch for flavin mononucleotide, no ligand
[2] = ligand present: flavin mononucleotide, designed as: ON switch for flavin mononucleotide
[3] = designed as: OFF switch for flavin mononucleotide, no ligand
[4] = ligand present: flavin mononucleotide, designed as: OFF switch for flavin mononucleotide

Sequence | apparent Kd [1] | apparent Kd [2] | apparent Kd [3] | apparent Kd [4]
UGAGUAGCGUAACAACGCACAUGAGGAUCACCCAUGUCUACACAGGAUAUGCGACGCUCCAGUUAGCAGAAGGGUGAACUCAAA | 78.7 nM | 138 nM | – | –
AGCCUACAUGAGGAUCACCCAUGUCAGGAUAUCUCGCAACGUGUCAAGUUCACGUCGCAGAGAAGGGACUCGGG | – | – | 55.7 nM | 54 nM
CUGUAGAUAUCAGGAUAUCUAUUUCCUACAUGAGGAUCACCCAUGUAGAUGAUCACCCAUGUAAAGGAGAAGGGAUAUCUAUAG | 342 nM | 180 nM | – | –
UUUUUGUCAGGAUAUGAGUCGUAGAACAAUAGUACUACGUCUCAGAAGGGACAUGAGGAUCACCCAUGUGCCUC | – | – | 26 nM | 143 nM
AAGUUUGUACAAGGAUAUCAAUUGUUUCUAAAUUCAACAUGAGGAUCACCCAUGUAACAAUGGAGUGAGAAGGUGUGUGGGCAA | 419 nM | 423 nM | – | –
AGCAUGUGAGGAUAUGCGGACUCCGGUAAAUCUGGAAUCCAGUAGAAGGCACAUGAGGAUCACCCAUGUGAUAA | – | – | 68.2 nM | 55.9 nM
CUUUAUAAUACCUCAUGUACAUGAGGAUCACCCAUGUUAACUAAGGAUAUAUAUAAAUUAAUAAUGUAGAAGGUAGUACUAUUU | – | – | 17.3 nM | 14.8 nM
GGCGGUCCUUAAUGCACCUGCACAUGAGGAUCACCCAUGUACAGAAGGGCCAGCACCGAAGUAUGGCAGGAUAUGUCGCACGAG | – | – | 7.56 nM | 10.1 nM
GAUCUGGCAGGAUAUACAUGAGGAUCACCCAUGUGCGAGCUAGCGAAAGCUAGCUCAGGUAGAAGGGUCAGAUC | – | – | 12.7 nM | 15.5 nM
UCGGCGCGAGGAUAUACGGUUGCUUGGUAGGGUCGUGGCGUACAUGAGGAUCACCCAUGUAGAAGGCGCGCCGC | – | – | – | 60.3 nM
ACGACGAAAGUCGAACGAUGUAGCAGAAGGACAUGAGGAUCACCCAUGUCAGCUGUAACAGCCAUGUAGGAUAUGCUACAUCGA | – | – | 4.35 nM | 5.67 nM
UUCAGCUCGUGAGGAUAUACAUGUGCUGGAAACAGCACUAUUAAGAUCACAUGAGGAUCACCCAUGUAGAAGGCACGAGCUGAG | – | – | 48 nM | 585 nM
UUGAGGUAGGAGAAGGACAGAGGCGGAAACACAAACAUGAGGAUCACCCAUGUAGGAUAUCCUAACUAACGAGAAUACCUCAAG | – | – | 6.36 nM | 6.89 nM
UUUGAUAGCACAGGAUAUUGUCAUUUGAGUUGUCAAGAAGGGUGUACAUGAGGAUCACCCAUGUAAUGGUUGCCUCGCUGACUU | – | – | 175 nM | 279 nM
CAGUACUGAGGAUAUACAUGAGGAUCACCCAUGUGUUCCAGCUAGGAAACUAGCAAAAGUAGAAGGCUGUACUG | – | – | 16.9 nM | 172 nM
ACGACGAAAGUCGAACGAUGAUCGAGAAGGACAUGAGGAUCACCCAUGUCUGCUGUAACAGCCAUGUAGGAUAUCGAUCAUCGA | – | – | 3.62 nM | 4.13 nM
UCAUAUUUACAAGGAUAUCAAUUAAUUAAACAUCCUACAUGAGGAUCACCCAUGUUAAAAUAUUAUGAGAAGGUGUAUUGUCGG | 32.7 nM | 40.3 nM | – | –
UAAUUGUGAGGAUAUUCGUAGUUCUCGGAGACGAGAAUUACGGAGAAGGCACAUGAGGAUCACCCAUGUUCCUU | – | – | 18.3 nM | 96.1 nM
GGAUAGGACAGAGGAUAUACGUGCUAGAGAUACUAGCAAAAUUUCCUCACAUGAGGAUCACCCAUGUAGAAGGCUGGCCUAUCG | – | – | 14.1 nM | 379 nM
CCGAAUGUCACAGGAUAUGGUCCGGGCUCGCGACCAGAAGGGUGAUCUCACAUGAGGAUCACCCAUGUGUAGGCGUUAGGCUAC | 36.3 nM | 260 nM | – | –
UUUUAACAUGAGGAUCACCCAUGUGAGGAUAUCGAAAUUUAUAUUUAUAUUAAUUUAACGAGAAGGCACAUUUU | – | – | 91.2 nM | 114 nM
ACCUCACAUGAGGAUCACCCAUGUCAGGAUAUCUAAUGUAGUAGCGUUCCCGACGCUAAGAGAAGGGACAUUAA | – | – | 15.9 nM | 22 nM
AAAACGGUAGGAUAUACAUGAGGAUCACCCAUGUUAAAUUUAAAAAUAAAAUUAAAAUGUAGAAGGACCAAAAA | – | – | 32 nM | 32.3 nM
GUGUAGAUAGCAGGAUAUCUAUUUCCUACAUGAGGAUCACCCAUGUAGAUGAUCACCCAUGUAAAGGAGAAGGGCUAUCUAUAC | 367 nM | 165 nM | – | –

Sequence | apparent Kd [1] | apparent Kd [2] | apparent Kd [3] | apparent Kd [4]
CCUAGACAUGAGGAUCACCCAUGUGAGGAUAUGAUGCGAUCGUCGAAAGACGAUAGCAUCAGAAGGCACAUAUG | – | – | 34.4 nM | 109 nM
AAUUAUAUGUAGAAGGUACAGACUUAUGAGUAGUAAGGAUAUACAAAAUUAUUAAUUCUCAAGUUACAUGAGGAUCACCCAUGU | 11.6 nM | 8.33 nM | – | –
GGCACUAUCACAGGAUAUGCUUUCCUUUGGGAAGCAGAAGGGUGUAACAUGAGGAUCACCCAUGUGGUGCCAGGGCGUGAGCCC | 114 nM | 10.9 nM | – | –
GCUGCUCAUGAGAAGGCGAUCAUGAAACAUGAUCGAGGAUAUCAUGUAAACAUGAGGAUCACCCAUGUAUGGGUAUUAUGCAGC | 117 nM | 40.5 nM | – | –
GUUGAGUGAGAGAAGGCCAGUUGGGAAAAUGAUCGACAGUGUACAGCGUGGAGGAUAUCUCAACAUGAGGAUCACCCAUGUAUA | 186 nM | 12.3 nM | – | –
UUGCCUCAGAACAUGAGGAUCACCCAUGUGCUGCGGGCAACGUAGGAUAUGAUGGUUCGAUACCAUCAGAAGGAUGAUGGUACC | 5.42 nM | 5.22 nM | – | –
GUGGUACAUGAGGAUCACCCAUGUUAGGAUAUCGCGUGAGGUUUUACUUACACACACACGAGAAGGGACGUCUU | – | – | 47.5 nM | 36 nM
CCAGCAAAAGUGAGGAUAUGCUGGUCCUUGGAUCAGCAGAAGGCACAUGAGGAUCACCCAUGUCGUGGAGCUGG | – | – | 26.2 nM | 55.3 nM
AUUUAUGUCAUAGGAUAUAUAAAUAAAUUUAUAACAUGAGGAUCACCCAUGUACUUUGGUAUGAGGUAGAAGGAUGAUAAGAAU | 49.6 nM | 31.9 nM | – | –
CUCAUGUGAGGAUAUAGUACUUCUUCUAUUAUUAUUGAGUACUAGAAGGCACAUGAGGAUCACCCAUGUAGUAC | – | – | 16 nM | 16.3 nM
AAUUAACUCACAGGAUAUAGCAGAGGUCGAGUAAACUUACAGGCGACGAGGCUAGAAGGGUGACCACAUGAGGAUCACCCAUGU | 733 nM | 131 nM | – | –
GUAAAUCAUGUAGGAUAUGCAUGGCGAAGCUACGCAGAAGGACAUGAGGAUCACCCAUGUGCUAGCUACCGAGUUCGGUGGCAA | – | – | 77.1 nM | 354 nM
GUGGUCAGACAUGAGGAUCACCCAUGUGGAAUAAAUAAGGAGAAGGAUAUGGAAUAUAGGAUAUACCAGAAGGUUUGGUUGGUG | 112 nM | 116 nM | – | –
UGGGCUACCACAGGAUAUGCUACAUGAGGAUCACCCAUGUAAAGAAAAUCGGCAGAAGGGUGGUUAGUGCAGCAUGAAGGAGCC | 28.9 nM | 10.8 nM | – | –
GAUCAUGCAGGAUAUACAUUAACCAUGAAAACAUGGUUGUAACAUGAGGAUCACCCAUGUAGAAGGGCAUGAUC | – | – | 14.2 nM | 21.3 nM
ACAAAACAUGAGGAUCACCCAUGUGAGGAUAUGCGAAACAAACAAACAAACAAACAAAGCAGAAGGCACAACAA | – | – | 22.7 nM | 37.1 nM
GUAGCAAUCGGAGGAUAUGGGUUAUACAUGAGGAUCACCCAUGUUAAUUUACUAGAAGGCCGAUUGCUACAAGAGCGAAAGCUC | 10.8 nM | 5.7 nM | – | –
UAUUCAUACGAAGGAUAUGGUUACAUGAGGAUCACCCAUGUAUGUAUAUUGAUCUAGUUAUUUAACCAGAAGGUCGAAUAUAAA | – | – | 35.4 nM | 72.6 nM
GAGCUAUGAGGAUAUGCAUAUAUACGGAUUCGUGUGGUACUACAUGAGGAUCACCCAUGUAGAAGGCGUGGCUG | – | – | 19 nM | 20.8 nM
AAACCUAUAGGAUAUACAUGAGGAUCACCCAUGUUGCGAUUUUUUAGGUAACAGAUCCGUAGAAGGGUAGGUUA | – | – | 23.8 nM | 57.6 nM
CUGAGCAAUGUAGGAUAUCGACUGGAUAACAGUCGAGAAGGACAUGAGGAUCACCCAUGUAAAUGAGUGAAUAAUAAAGCUCAG | – | – | 1070 nM | 331 nM
CUUCUGUAAGGAUAUGUAAAUUGCUGACCACACCAGCACCGGCAGAAGGUACAUGAGGAUCACCCAUGUGGGUU | – | – | 240 nM | 148 nM
UAAGUCGGAAGAUAAUAAUGAAUACAUGAGGAUCACCCAUGUAAGGAUAUGCAGUGGAAUACACUGCAGAAGGUACAUACCGAC | – | – | 16.1 nM | 21.4 nM
AGCAUGCAGUAGGAUAUCGAUCCACAAUAUGAACGAGAAGGACUGACAUGAGGAUCACCCAUGUGCGUCCUAGG | – | – | 16.7 nM | 16.6 nM
